The record followed here is ChEMBL document CHEMBL6127098, “Discovery of Oral Degraders of the ROS1 Fusion Protein with Potent Activity against Secondary Resistance Mutations” (J Med Chem, 2024).

The nature of test [1]: PROTAC activity at CRBN/ROS1 in mouse BaF3 cells assessed as ROS1 degradation by immunoblotting assay. Format: cell-based. In short, it runs like this: (§1)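 IL-3-independent Ba/F3 cells expressing CD74-ROS1 variants were treated with compound. ROS1 and phospho-ROS1 were quantified by capillary immunoassay (WES) in duplicate experiments. DC50 is the concentration that lowers ROS1 or p-ROS1 by 50%; Dmax is the maximal degradation.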

Test [2] concerns the target CD74-ROS1 (Homo sapiens, UniProt P08922). Kind of test: Inhibition of ROS1/CD74 (unknown origin) expressed in mouse BaF3 cells. It counts as cell-based.
In test [3] the test system is BaF3. As to the kind of experiment: Induction of ROS1 degradation in mouse BaF3 cells assessed as reduction in ROS1 level by Western blotting analysis. Format: cell-based. In short, it runs like this: as §1
A general note: A western blot detects proteins with antibodies after separation by electrophoresis.

The subject of test [4] is BaF3. As to the kind of experiment: Induction of ROS1 L2026M degradation in mouse BaF3 cells assessed as reduction in ROS1 level by Western blotting analysis. Format: cell-based. In short, it runs like this: as §1
Test [5] relates to BaF3. Kind of test: Induction of ROS1 D2033N degradation in mouse BaF3 cells assessed as reduction in ROS1 level by Western blotting analysis. It counts as cell-based. In short, it runs like this:
as §1

For test [6], the system named is BaF3. Kind of test: Induction of ROS1 G2032R degradation in mouse BaF3 cells assessed as reduction in ROS1 level by Western blotting analysis. It counts as cell-based. A digest of the protocol:
as §1

The subject of test [7] is BaF3. Kind of test: Induction of ROS1 G2032R/F2075V degradation in mouse BaF3 cells assessed as reduction in ROS1 level by Western blotting analysis. Format: cell-based. In short, it runs like this:
as §1

The test system of test [8] is BaF3. As to the kind of experiment: Induction of ROS1 degradation in mouse BaF3 cells assessed as reduction in p-ROS1 level by Western blotting analysis. Format: cell-based. A digest of the protocol: as §1
Test [9] relates to BaF3. As to the kind of experiment: Induction of ROS1 L2026M degradation in mouse BaF3 cells assessed as reduction in p-ROS1 level by Western blotting analysis. Format: cell-based. In short, it runs like this: as §1
Test [10] relates to BaF3. As to the kind of experiment: Induction of ROS1 D2033N degradation in mouse BaF3 cells assessed as reduction in p-ROS1 level by Western blotting analysis. Format: cell-based. In short, it runs like this:
as §1

Test [11] deals with BaF3. Kind of test: Induction of ROS1 G2032R degradation in mouse BaF3 cells assessed as reduction in p-ROS1 level by Western blotting analysis. Format: cell-based. A digest of the protocol: as §1
Test [12] has as its system BaF3. Kind of test: Induction of ROS1 G2032R/F2075V degradation in mouse BaF3 cells assessed as reduction in p-ROS1 level by Western blotting analysis. It counts as cell-based. A digest of the protocol: as §1
Test [13] has as its target Proto-oncogene tyrosine-protein kinase ROS (Homo sapiens, UniProt P08922). As to the kind of experiment: Induction of ROS1 (unknown origin) degradation by Western blotting analysis. A digest of the protocol: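 Ba/F3 cells stably expressing CD74-ROS1 (retroviral transduction, puromycin-selected, IL-3 withdrawn at least 2 weeks before use) were grown in RPMI with 10% FBS and treated with compound diluted from DMSO stock in RPMI. Total ROS1 and p-ROS1 were quantified by WES capillary immunoblot in duplicate experiments. DC50 is the concentration that reduces protein by 50%, and Dmax is the maximal degradation.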

Test [14] is described as follows: Induction of FLT3 (unknown origin) degradation by Western blotting analysis. Details: species or system Homo sapiens.
Test [15] can be described thus: Induction of ERBB4 (unknown origin) degradation by Western blotting analysis. Set-up: species or system Homo sapiens.
Test [16] can be described thus: Induction of CLK1 (unknown origin) degradation by Western blotting analysis. Set-up: species or system Homo sapiens.
Test [17] can be described thus: Induction of LTK (unknown origin) degradation by Western blotting analysis. Details: species or system Homo sapiens.
For test [18], the system named is NCI-H2228. Kind of test: Induction of FAK degradation in human NCI-H2228 cells at 100 nM incubated for 24 hrs by proteomics analysis. It counts as cell-based. In short, it runs like this: (§2)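 Lysates in RIPA with protease/phosphatase inhibitors, protein measured by BCA, trypsin-digested and TMT-labelled. Relative abundance taken as the ratio of TMT reporter ions in degrader-treated versus inhibitor-treated cells.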

The test system of test [19] is NCI-H2228. Kind of test: Induction of ALK degradation in human NCI-H2228 cells at 100 nM incubated for 24 hrs by proteomics analysis. Format: cell-based. A digest of the protocol:
as §2

Test [20] concerns NCI-H2228. As to the kind of experiment: Induction of FER degradation in human NCI-H2228 cells at 100 nM incubated for 24 hrs by proteomics analysis. It counts as cell-based. In short, it runs like this:
as §2

Test [21] has as its system BaF3. As to the kind of experiment: Antiproliferative activity against mouse BaF3 cells expressing CD74-ROS1 incubated for 72 hrs by Alamar blue reagent based plate reader assay. Format: functional, cell-based. The conditions noted are these: BaF3, 72 h. In short, it runs like this: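 Ba/F3 cells stably expressing CD74- or SLC34A2-ROS1 fusions (wild type or mutant), made by retroviral transduction, selected with puromycin, and grown without IL-3 for ≥2 weeks. Alamar Blue added for 4 h. IC50 from sigmoidal nonlinear regression; mean ± SD of triplicate experiments.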
(The colour change of resazurin is a common sign of viable cells or microbes.)

The test system of test [22] is BaF3. Kind of test: PROTAC activity at CRBN/ROS1 in mouse BaF3 cells assessed as maximum ROS1 degradation by immunoblotting assay relative to control. Format: cell-based. In short, it runs like this: as §1
A short description of test [23]: Inhibition of ROS1-V2098I mutant/SLC34A2 (unknown origin) expressed in mouse BaF3 cells. Format: cell-based, Homo sapiens.
Test [24] in a line: Inhibition of ROS1-S1986F-G2032R-L2086F mutant/CD74 (unknown origin) expressed in mouse BaF3 cells. Format: cell-based, Homo sapiens.
Test [25] in a line: Inhibition of ROS1-G2032R-F2075C mutant/SLC34A2 (unknown origin) expressed in mouse BaF3 cells. Format: cell-based, Homo sapiens.
Test [26] has as its system BaF3. Kind of test: Antiproliferative activity against mouse BaF3 cells harboring ROS1 G2032R mutant incubated for 72 hrs by Alamar blue reagent based plate reader assay. The note with it: BaF3, 72 h.

Each structure is given as a SMILES string. Activity calls are given as the source filed them. The rule behind the calls is not given here.

Proto-oncogene tyrosine-protein kinase ROS, sequence (P08922 whole entry): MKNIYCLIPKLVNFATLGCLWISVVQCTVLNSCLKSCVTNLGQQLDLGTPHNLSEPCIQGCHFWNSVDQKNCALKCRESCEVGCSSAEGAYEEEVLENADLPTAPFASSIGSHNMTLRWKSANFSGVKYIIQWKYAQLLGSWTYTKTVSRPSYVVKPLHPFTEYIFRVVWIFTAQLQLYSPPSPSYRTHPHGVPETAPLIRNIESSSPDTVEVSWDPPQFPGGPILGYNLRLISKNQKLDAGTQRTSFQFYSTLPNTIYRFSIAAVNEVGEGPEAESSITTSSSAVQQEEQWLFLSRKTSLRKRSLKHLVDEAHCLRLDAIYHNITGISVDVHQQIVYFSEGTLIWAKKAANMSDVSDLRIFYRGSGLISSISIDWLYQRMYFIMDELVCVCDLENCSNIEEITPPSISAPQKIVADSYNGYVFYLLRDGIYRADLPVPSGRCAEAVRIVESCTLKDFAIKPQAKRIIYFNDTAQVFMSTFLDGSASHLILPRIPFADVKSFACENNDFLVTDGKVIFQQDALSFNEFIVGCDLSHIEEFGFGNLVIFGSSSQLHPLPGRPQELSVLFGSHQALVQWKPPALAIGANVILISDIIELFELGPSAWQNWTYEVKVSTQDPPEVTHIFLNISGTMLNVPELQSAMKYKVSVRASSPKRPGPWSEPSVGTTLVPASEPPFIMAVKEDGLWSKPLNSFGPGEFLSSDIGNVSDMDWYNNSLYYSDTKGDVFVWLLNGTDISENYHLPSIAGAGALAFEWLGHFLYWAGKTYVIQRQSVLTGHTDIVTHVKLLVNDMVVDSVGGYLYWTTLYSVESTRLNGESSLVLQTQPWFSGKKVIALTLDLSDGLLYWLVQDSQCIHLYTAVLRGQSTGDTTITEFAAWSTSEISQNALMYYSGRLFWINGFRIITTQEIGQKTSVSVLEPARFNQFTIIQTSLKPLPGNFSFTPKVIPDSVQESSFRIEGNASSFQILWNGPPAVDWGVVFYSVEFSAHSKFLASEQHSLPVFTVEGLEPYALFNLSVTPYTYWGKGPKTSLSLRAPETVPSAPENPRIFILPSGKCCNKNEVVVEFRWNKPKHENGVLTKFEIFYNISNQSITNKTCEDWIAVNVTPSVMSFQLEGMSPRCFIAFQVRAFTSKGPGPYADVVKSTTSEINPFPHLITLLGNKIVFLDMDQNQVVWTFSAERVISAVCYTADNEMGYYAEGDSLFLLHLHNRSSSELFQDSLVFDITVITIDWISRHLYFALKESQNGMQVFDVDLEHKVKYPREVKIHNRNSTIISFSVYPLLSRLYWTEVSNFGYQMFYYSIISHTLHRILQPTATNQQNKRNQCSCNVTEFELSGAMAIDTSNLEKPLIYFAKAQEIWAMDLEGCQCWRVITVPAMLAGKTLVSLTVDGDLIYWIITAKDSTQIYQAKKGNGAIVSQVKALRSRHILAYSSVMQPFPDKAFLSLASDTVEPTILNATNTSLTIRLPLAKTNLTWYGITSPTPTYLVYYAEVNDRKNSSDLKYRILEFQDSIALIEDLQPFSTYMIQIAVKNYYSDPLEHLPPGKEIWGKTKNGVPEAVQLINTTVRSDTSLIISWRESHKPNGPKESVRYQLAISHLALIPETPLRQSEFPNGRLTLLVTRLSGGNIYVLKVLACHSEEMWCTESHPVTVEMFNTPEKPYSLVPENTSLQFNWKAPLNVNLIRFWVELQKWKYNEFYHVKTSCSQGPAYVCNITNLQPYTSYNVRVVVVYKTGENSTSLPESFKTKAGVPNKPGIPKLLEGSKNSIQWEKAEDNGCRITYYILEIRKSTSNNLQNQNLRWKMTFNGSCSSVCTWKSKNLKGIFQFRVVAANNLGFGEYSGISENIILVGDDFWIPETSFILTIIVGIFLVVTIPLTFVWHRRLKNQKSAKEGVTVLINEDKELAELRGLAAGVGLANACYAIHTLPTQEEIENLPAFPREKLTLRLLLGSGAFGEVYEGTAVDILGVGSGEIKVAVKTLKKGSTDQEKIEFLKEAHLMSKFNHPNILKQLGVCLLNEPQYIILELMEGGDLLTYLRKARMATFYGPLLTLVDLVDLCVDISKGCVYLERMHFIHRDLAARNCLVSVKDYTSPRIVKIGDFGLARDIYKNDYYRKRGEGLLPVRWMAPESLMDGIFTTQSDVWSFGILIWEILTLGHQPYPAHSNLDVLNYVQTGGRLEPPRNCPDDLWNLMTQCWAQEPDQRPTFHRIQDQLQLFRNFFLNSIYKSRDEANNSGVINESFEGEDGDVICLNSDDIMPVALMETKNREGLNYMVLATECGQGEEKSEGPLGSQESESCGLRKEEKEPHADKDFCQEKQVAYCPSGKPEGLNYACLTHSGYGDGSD
CD74-ROS1, sequence (P04233 whole entry): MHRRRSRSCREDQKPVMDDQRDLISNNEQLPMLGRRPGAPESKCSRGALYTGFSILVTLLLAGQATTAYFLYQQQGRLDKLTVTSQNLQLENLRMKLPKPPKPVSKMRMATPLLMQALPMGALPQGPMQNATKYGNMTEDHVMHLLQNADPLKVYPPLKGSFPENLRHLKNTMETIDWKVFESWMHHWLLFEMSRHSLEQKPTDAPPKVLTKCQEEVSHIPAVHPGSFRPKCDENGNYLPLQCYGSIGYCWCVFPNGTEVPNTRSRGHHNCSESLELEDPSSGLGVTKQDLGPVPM
CD74-ROS1, sequence (P08922 whole entry): as the sequence (P08922 whole entry) above

Take `COc1cc(N2CCC(N3CCN(CC4CCN(c5ccc6c(c5)CN(C5CCC(=O)NC5=O)C6=O)CC4)CC3)CC2)ccc1Nc1ncc(Cl)c(Nc2ccccc2P(C)(C)=O)n1` (stereo unspecified): the 50% degradation concentration (DC50) (in general, the midpoint of the concentration-degradation curve) in test [1] is 3.8 nM; in [13], 3.8 nM; in test [14], over 1000 nM; in test [15], over 1000 nM; in [16] it was over 1000 nM; in test [17] it was over 1000 nM. For the same compound, the midpoint of inhibition in [2], the IC50, lay at 1.6 nM. Besides, the Activity entry in [3], in [4], in test [5], in [6], in test [7] and in test [8] was “Dose-Dependent Effect” in each case. The Activity result in test [9], in [10], in test [11] and in test [12] was “Dose-Dependent Effect” throughout. Besides, the outcome in test [18], in [19] and in test [20] was Active.

In the case of `COc1cc(N2CCN(CC3CCN(c4ccc5c(c4)CN(C4CCC(=O)NC4=O)C5=O)CC3)CC2)ccc1Nc1ncc(Cl)c(Nc2ccccc2P(C)(C)=O)n1` (stereo unspecified), in [21], half-maximal inhibition (IC50) required 9.5 nM. The DC50 in test [1] is 11 nM. The Emax (as a rule, the maximal effect, on the per cent scale that the assay sets) in test [22] is 93%.

As to `C[C@H]1Oc2cc(cnc2N)-c2c(nn(C)c2C#N)CN(C)C(=O)c2ccc(F)cc21` [LORLATINIB], the IC50 (in general, the concentration at which inhibition is half-maximal) in [23] is 1.5 nM; in test [24], over 2000 nM.

Turning to `COc1cc(N2CCC(N3CCN(C)CC3)CC2)ccc1Nc1ncc(Cl)c(Nc2ccccc2P(C)(C)=O)n1` [BRIGATINIB], in test [24], the IC50 is over 2000 nM.

As for `C[C@H]1CNC(=O)c2cnn3ccc(nc23)N[C@H](C)c2cc(F)ccc2O1` [REPOTRECTINIB], the IC50 in test [25] and in test [24] was over 2000 nM in each case.

With `COc1cc(N2CCC(N3CCN(CC4CN(c5cccc6c5C(=O)N(C5CCC(=O)NC5=O)C6=O)C4)CC3)CC2)ccc1Nc1ncc(Cl)c(Nc2ccccc2P(C)(C)=O)n1` (stereo unspecified), the IC50 stood at 41 nM in test [21] and 244 nM in test [26]. Further, the 50% degradation concentration (DC50) in test [1] was determined as 56 nM. In test [22], the maximal effect (Emax) was 79%.

Take `COc1cc(N2CCC(N3CCN(C4CN(c5cccc6c5C(=O)N(C5CCC(=O)NC5=O)C6=O)C4)CC3)CC2)ccc1Nc1ncc(Cl)c(Nc2ccccc2P(C)(C)=O)n1` (stereo unspecified): the figures for the IC50 in [21] and in test [26] were 113 nM and 1040 nM, respectively. Also, the DC50 in test [1] was 108 nM. In addition, the Emax in test [22] was determined as 77%.

As to `Cc1cc(Nc2ncc(Cl)c(Nc3ccccc3S(=O)(=O)C(C)C)n2)c(OC(C)C)cc1C1CCN(C2CCN(C3CN(c4ccc5c(c4)C(=O)N(C4CCC(=O)NC4=O)C5=O)C3)CC2)CC1` (stereo unspecified), the 50% degradation concentration (DC50) in test [1] amounted to 45 nM.

As for `COc1cc(N2CCC(N3CCN(CC4CCN(c5cccc6c5C(=O)N(C5CCC(=O)NC5=O)C6=O)CC4)CC3)CC2)ccc1Nc1ncc(Cl)c(Nc2ccccc2P(C)(C)=O)n1` (stereo unspecified), the IC50 in [21] was 11.2 nM; in [26], 87 nM. Besides, in test [1], the DC50 came out at 6 nM. In test [22], the Emax came to 99%.
